# In ChEMBL document CHEMBL3779767, “Identification of potent and selective MTH1 inhibitors” (Bioorg Med Chem Lett, 2016):
# Active and inactive are the calls of the source. The rule behind the calls is not given here.
# Assays:
# MDA-MB-231 [1] = assay: Antiproliferative activity against human MDA-MB-231 cells assessed as change in phenotypic response; type: functional, cell-based
# [2] = Cytotoxicity against human 293T cells assessed as change in phenotypic response; type: cell-based; details: hek-293t
# BJ [3] = assay: Cytotoxicity against human BJ cells assessed as change in phenotypic response; type: cell-based
# SAOS-2 [4] = assay: Antiproliferative activity against human Saos2 cells assessed as change in phenotypic response; type: functional, cell-based
# A549 [5] = assay: Antiproliferative activity against human A549 cells assessed as change in phenotypic response; type: functional, cell-based
# [6] = Cytotoxicity against human WI38 cells assessed as change in phenotypic response; type: cell-based; details: wi-38
# NCI-H460 [7] = assay: Antiproliferative activity against human NCI-H460 cells assessed as change in phenotypic response; type: functional, cell-based
# MRC5 [8] = assay: Cytotoxicity against human MRC5 cells assessed as change in phenotypic response; type: cell-based
# HMEC [9] = assay: Cytotoxicity against human HMEC cells assessed as change in phenotypic response; type: cell-based
# SW480 [10] = assay: Antiproliferative activity against human SW480 cells assessed as change in phenotypic response; type: functional, cell-based
# HeLa [11] = assay: Antiproliferative activity against human HeLa cells assessed as change in phenotypic response; type: functional, cell-based
# HCT-116 [12] = assay: Antiproliferative activity against human HCT116 cells assessed as change in phenotypic response; type: functional, cell-based
# U2OS [13] = assay: Antiproliferative activity against human U2OS cells assessed as change in phenotypic response; type: functional, cell-based
# HeLa [14] = assay: Antiproliferative activity against human HeLa cells assessed as change in phenotypic response up to 50 uM; type: functional, cell-based
# UOK 262 [15] = assay: Antiproliferative activity against human UOK 262 cells assessed as change in phenotypic response up to 50 uM; type: functional, cell-based
# NCI-H460 [16] = assay: Antiproliferative activity against human NCI-H460 cells assessed as change in phenotypic response measured after prolonged treatment; type: functional, cell-based
# SW480 [17] = assay: Antiproliferative activity against human SW480 cells assessed as change in phenotypic response up to 50 uM; type: functional, cell-based
# [18] = Cytotoxicity against human 293T cells assessed as change in phenotypic response measured after prolonged treatment; type: cell-based; details: hek-293t
# NCI-H358 [19] = assay: Antiproliferative activity against human NCI-H358 cells assessed as change in phenotypic response measured after prolonged treatment; type: functional, cell-based
# [20] = Half life in mouse liver microsomes; type: ADME
# Method in brief: (§1)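 Incubated with human or mouse liver microsomes; the read-out was intrinsic clearance alongside half-life, given in hours.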
# MDA-MB-231 [21] = assay: Antiproliferative activity against human MDA-MB-231 cells assessed as change in phenotypic response up to 50 uM; type: functional, cell-based
# A549 [22] = assay: Antiproliferative activity against human A549 cells assessed as change in phenotypic response measured after prolonged treatment; type: functional, cell-based
# HMEC [23] = assay: Cytotoxicity against human HMEC cells assessed as change in phenotypic response up to 50 uM; type: cell-based
# MRC5 [24] = assay: Cytotoxicity against human MRC5 cells assessed as change in phenotypic response measured after prolonged treatment; type: cell-based
# [25] = Efflux ratio of permeability in MDCK cells; type: ADME, cell-based, Canis lupus familiaris; details: dog
# Method in brief: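 Permeability measured across a confluent MDCK cell monolayer, with the efflux ratio reported alongside the permeability value.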
# [26] = Cytotoxicity against human 293T cells assessed as change in phenotypic response up to 50 uM; type: cell-based; details: hek-293t
# HMEC [27] = assay: Cytotoxicity against human HMEC cells assessed as change in phenotypic response measured after prolonged treatment; type: cell-based
# [28] = Plasma protein binding in human; type: ADME, cell-free; details: read-out: PPB (converted)
# HCT-116 [29] = assay: Antiproliferative activity against human HCT116 cells assessed as change in phenotypic response measured after prolonged treatment; type: functional, cell-based
# UOK 262 [30] = assay: Antiproliferative activity against human UOK 262 cells assessed as change in phenotypic response measured after prolonged treatment; type: functional, cell-based
# SAOS-2 [31] = assay: Antiproliferative activity against human Saos2 cells assessed as change in phenotypic response up to 50 uM; type: functional, cell-based
# NCI-H358 [32] = assay: Antiproliferative activity against human NCI-H358 cells assessed as change in phenotypic response up to 50 uM; type: functional, cell-based
# Liver microsome [33] = assay: Intrinsic clearance in human liver microsomes; type: ADME
# [34] = Half life in rat plasma; type: ADME, cell-free
# Method in brief: (§2)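 Plasma stability was measured in human and rat plasma, with half-life reported in hours.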
# HCT-116 [35] = assay: Antiproliferative activity against human HCT116 cells assessed as change in phenotypic response up to 50 uM; type: functional, cell-based
# HeLa [36] = assay: Antiproliferative activity against human HeLa cells assessed as change in phenotypic response measured after prolonged treatment; type: functional, cell-based
# MRC5 [37] = assay: Cytotoxicity against human MRC5 cells assessed as change in phenotypic response up to 50 uM; type: cell-based
# BJ [38] = assay: Cytotoxicity against human BJ cells assessed as change in phenotypic response up to 50 uM; type: cell-based
# MDA-MB-231 [39] = assay: Antiproliferative activity against human MDA-MB-231 cells assessed as change in phenotypic response measured after prolonged treatment; type: functional, cell-based
# A549 [40] = assay: Antiproliferative activity against human A549 cells assessed as change in phenotypic response up to 50 uM; type: functional, cell-based
# BJ [41] = assay: Cytotoxicity against human BJ cells assessed as change in phenotypic response measured after prolonged treatment; type: cell-based
# U2OS [42] = assay: Antiproliferative activity against human U2OS cells assessed as change in phenotypic response up to 50 uM; type: functional, cell-based
# U2OS [43] = assay: Antiproliferative activity against human U2OS cells assessed as change in phenotypic response measured after prolonged treatment; type: functional, cell-based
# [44] = Cytotoxicity against human WI38 cells assessed as change in phenotypic response measured after prolonged treatment; type: cell-based; details: wi-38
# [45] = Cytotoxicity against human WI38 cells assessed as change in phenotypic response up to 50 uM; type: cell-based; details: wi-38
# [46] = Half life in human liver microsomes; type: ADME; method in brief: as §1
# SW480 [47] = assay: Antiproliferative activity against human SW480 cells assessed as change in phenotypic response measured after prolonged treatment; type: functional, cell-based
# NCI-H460 [48] = assay: Antiproliferative activity against human NCI-H460 cells assessed as change in phenotypic response up to 50 uM; type: functional, cell-based
# [49] = Half life in human plasma; type: ADME, cell-free; method in brief: as §2
# [50] = Intrinsic clearance in mouse liver microsomes; type: ADME
# [51] = Permeability across MDCK cells; type: ADME, cell-based, Canis lupus familiaris; details: dog, read-out: permeability
# Method in brief: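 Measured across a confluent MDCK cell monolayer; apparent permeability is reported together with the efflux ratio.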
# SAOS-2 [52] = assay: Antiproliferative activity against human Saos2 cells assessed as change in phenotypic response measured after prolonged treatment; type: functional, cell-based
# Liver microsome [53] = assay: Intrinsic clearance in human liver microsomes at 1 uM up to 40 mins by LC-MS/MS analysis; type: ADME
# [54] = Plasma protein binding in human plasma at 10 uM after 4 hrs by LC-MS/MS analysis; type: ADME, cell-free; details: read-out: PPB (converted)
structure (smiles),measurement,setting,value
Nc1nc(NC2CC2)cc(-c2cccc(Cl)c2Cl)n1,Activity,MDA-MB-231 [1],Active
same,Activity,[2],Toxic
same,Activity,BJ [3],Toxic
same,Activity,SAOS-2 [4],Active
same,Activity,A549 [5],Active
same,Activity,[6],Toxic
same,Activity,NCI-H460 [7],Active
same,Activity,MRC5 [8],Toxic
same,Activity,HMEC [9],Toxic
same,Activity,SW480 [10],Active
same,Activity,HeLa [11],Active
same,Activity,HCT-116 [12],Active
same,Activity,U2OS [13],Active
Cc1cnc(N)nc1OCC(C)(C)C,Activity,HeLa [14],inactive
same,Activity,UOK 262 [15],inactive
same,Activity,NCI-H460 [16],inactive
same,Activity,SW480 [17],inactive
same,Activity,[18],Non-toxic
same,Activity,NCI-H358 [19],inactive
same,half-life,[20],18 min
same,Activity,MDA-MB-231 [21],inactive
same,Activity,A549 [22],inactive
same,Activity,HMEC [23],Non-toxic
same,Activity,MRC5 [24],Non-toxic
same,efflux ratio,[25],0.8
same,Activity,[26],Non-toxic
same,Activity,HMEC [27],Non-toxic
same,fraction unbound,[28],0.06
same,Activity,HCT-116 [29],inactive
same,Activity,UOK 262 [30],inactive
same,Activity,SAOS-2 [31],inactive
same,Activity,NCI-H358 [32],inactive
same,CLH,Liver microsome [33],82 µL/min/mg
same,half-life,[34],1200 min
same,Activity,HCT-116 [35],inactive
same,Activity,HeLa [36],inactive
same,Activity,MRC5 [37],Non-toxic
same,Activity,BJ [38],Non-toxic
same,Activity,MDA-MB-231 [39],inactive
same,Activity,A549 [40],inactive
same,Activity,BJ [41],Non-toxic
same,Activity,U2OS [42],inactive
same,Activity,U2OS [43],inactive
same,Activity,[44],Non-toxic
same,Activity,[45],Non-toxic
same,half-life,[46],30 min
same,Activity,SW480 [47],inactive
same,Activity,NCI-H460 [48],inactive
same,half-life,[49],1140 min
same,CLH,[50],280 µL/min/mg
same,Papp,[51],37 ×10⁻⁶ cm/s
same,Activity,SAOS-2 [52],inactive
CNc1cc(-c2cccc(Cl)c2Cl)nc(N)n1,Activity,MDA-MB-231 [1],Active
same,Activity,[2],Toxic
same,Activity,BJ [3],Toxic
same,Activity,SAOS-2 [4],Active
same,Activity,A549 [5],Active
same,Activity,[6],Toxic
same,Activity,NCI-H460 [7],Active
same,Activity,MRC5 [8],Toxic
same,efflux ratio,[25],0.8
same,Activity,HMEC [9],Toxic
same,Activity,SW480 [10],Active
same,CLH,Liver microsome [53],54 µL/min/mg
same,Activity,HeLa [11],Active
same,Activity,HCT-116 [12],Active
same,Activity,U2OS [13],Active
same,Papp,[51],30 ×10⁻⁶ cm/s
same,"fraction unbound at 4 h, 10 µM",[54],0.08
